The results in this text go back to ChEMBL document CHEMBL1122480, “Synthesis and pharmacological studies of 4,4-disubstituted piperidines: a new class of compounds with potent analgesic properties” (J Med Chem, 1983).

Broadly, the ED50 is the midpoint of the dose-response relation. A word on the IC50: it is the concentration needed to halve the response being measured.

For experiment [1], the system named is Mus musculus. Kind of experiment: Analgesic activity using PQW test, oral administration. The settings on record: Mus musculus, po; read-out: ED50. Format: functional. A digest of the protocol:
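Oral drug in mice, followed by phenylbenzoquinone-induced writhing. Analgesia is scored as fewer abdominal contractions in a group of five animals than in a control group. ED50 is the dose that reduces contractions by 50%, estimated graphically by the Litchfield method. Otherwise the percentage of animals showing analgesia is given.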

Experiment [2] relates to Mus musculus. Briefly: Analgesic activity in tail flick test, oral administration. In kind it is functional. The method in brief: (§1)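 Mouse tail-flick test against a noxious heat stimulus (D'Amour–Smith method), with drug given by the stated route. […] Where no exact ED50 was obtained, the percentage of animals showing analgesia is reported.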
A general note: In hot-plate and tail-flick tests a longer latency is read as antinociception.

Experiment [3] relates to Mus musculus. Kind of experiment: Analgesic activity in tail flick test, subcutaneous administration. Format: functional. A digest of the protocol:
as §1

Experiment [4] concerns the target T1, Serotonin (5-HT) receptor (Homo sapiens) (UniProt P30939+P41595+Q13639+P28222+P46098+P08908+P28221+P28223+P28335+P28566+P34969+P50406+P47898+A5X5Y0+O95264+Q70Z44+Q8WXA8). Briefly: Serotonin antagonism in guinea pig 0.5 hr after oral administration. Format: functional, organism-based. Particulars: Cavia porcellus; target entry is the homologue from another species. A digest of the protocol: (§2)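 Guinea pigs were protected against a lethal serotonin dose, per the cited Roemer and Weidmann method. Test substance was given subcutaneously or orally, as named in each line. Protection was assessed at the stated interval after dosing (0.5, 6 or 24 h). ED50 (mg/kg) was estimated graphically by the Litchfield method.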

In experiment [5] the target is T1, Serotonin (5-HT) receptor (Homo sapiens). Briefly: Serotonin antagonism in guinea pig 0.5 hr after subcutaneous administration. In kind it is functional, organism-based. Particulars: Cavia porcellus; target entry is the homologue from another species. A digest of the protocol:
as §2

Experiment [6] has the same target. Kind of experiment: Serotonin antagonism in guinea pig 24 hr after oral administration. Format: functional, organism-based. The settings on record: Cavia porcellus; target entry is the homologue from another species. A digest of the protocol: as §2
The target is the same in experiment [7]. Kind of experiment: Serotonin antagonism in guinea pig 24 hr after subcutaneous administration. In kind it is functional, organism-based. Particulars: Cavia porcellus; target entry is the homologue from another species. The method in brief: as §2
The target is the same in experiment [8]. Kind of experiment: Serotonin antagonism in guinea pig 6 hr after oral administration. The settings on record: Cavia porcellus; target entry is the homologue from another species. In kind it is functional, organism-based. The method in brief: as §2
For experiment [9] the target is unchanged. Briefly: Serotonin antagonism in guinea pig 6 h after subcutaneous administration. Format: functional, organism-based. Particulars: Cavia porcellus; target entry is the homologue from another species. A digest of the protocol:
as §2

Experiment [10] has as its system Mus musculus. Briefly: 5 HTP (5-hydroxytryptophan) antagonism in mouse 0.5 h after subcutaneous administration (0.03-0.1 dose range). Format: functional. Particulars: sc. A digest of the protocol:
(§3)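 Mice received drug sc over the stated dose range, then DL-5-hydroxytryptophan to induce head twitches. ED50 is the dose that cut the mean number of head twitches by 50% versus a saline-treated control group (N = 5-10). It was estimated graphically by the Litchfield method.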

The target of experiment [11] is T2, Opioid receptor (Rattus norvegicus, UniProt P33533+P34975+P33535). Briefly: Inhibition of [3H]naloxone binding to rat brain membrane with 100 mM NaCl.
For experiment [12], the target named is T2, Opioid receptor. Briefly: Inhibition of [3H]-Naloxone binding to rat brain membrane without NaCl.
The subject of experiment [13] is Mus musculus. Briefly: 5 HTP (5-hydroxytryptophan) antagonism in mouse 0.5 hr after subcutaneous administration (0.01-0.3 dose range). The settings on record: sc. Format: functional. The method in brief:
as §3

As to `CN(C(=O)C(C)(C)C1(O)CCN(CCc2ccccc2Cl)CC1)C1CCCCC1` [PIPRADIMADOL], the ED50 was 26 mg/kg with Mus musculus [1]; more than 100 mg/kg with Mus musculus [2] (Mus musculus, Tail, po, read-out: ED50); 21 mg/kg in the experiment with Mus musculus [3] (Mus musculus, Tail, sc, read-out: ED50); 0.103 mg/kg in experiment [4]; 0.055 mg/kg in experiment [5]; 0.135 mg/kg in experiment [6]. Moreover, the ED50 in [7] is more than 0.1 mg/kg; in experiment [8], 0.14 mg/kg; in experiment [9] it was 0.05 mg/kg; with Mus musculus [10], 0.1 mg/kg. Also, the IC50 at Opioid receptor [11] is reported as 825 nM; on Opioid receptor [12] it was 550 nM.
`CC(C(=O)N(C)C1CCCCC1)C1(O)CCN(CCc2ccccc2Cl)CC1.O=C(O)/C=C\C(=O)O` (stereo in doubt; 15): the 50% effective dose (ED50) with Mus musculus [1] was found to be 10.8 mg/kg; in the experiment on Mus musculus [2], 22 mg/kg; in the experiment with Mus musculus [3] it was 3.2 mg/kg; in the experiment with Mus musculus [13], 0.07 mg/kg. Also, the 50% inhibitory concentration (IC50) on Opioid receptor [11] stood at 450 nM; on Opioid receptor [12], 45 nM.
